From ChEMBL document CHEMBL1149071, “Lignans from the wood of Abies pinsapo” (J Nat Prod, 1994)
Active and inactive are the calls of the source. The calls are words filed in the database; no cut-off is given here.

Assays:
Type in all cases: functional, organism-based
[1] = test system: Vesicular stomatitis virus; assay: Antiviral activity against VSV at 40 ug/ml
[2] = test system: Human alphaherpesvirus 1; assay: Antiviral activity against HSV1 at 40 ug/ml
[3] = test system: Aspergillus niger; assay: Antifungal ativity against Aspergillus niger CECT 2089
How it was run: (§1)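 Disk diffusion on brain-heart agar plates inoculated with 0.1 ml of 8 h-old fungal cultures grown in CM medium (1% glucose, 0.5% yeast extract, 0.5% malt extract). 5-mm paper disks carrying 1 mg of sample were applied. Plates were held 2 h at 4° for diffusion, then incubated at 28°. Growth-inhibition halo (mm) was read at 18 h.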

[4] = test system: Penicillium; assay: Antifungal ativity against Penicillium; how it was run: as §1

COc1cc(C[C@H]2[C@H](OC(C)=O)OC[C@@H]2[C@H](OC(C)=O)c2ccc(OC(C)=O)c(OC)c2)ccc1OC(C)=O
Activity [1]: inactive
Activity [2]: inactive

COc1cc([C@H]2OC[C@H]([C@H](OC(C)=O)c3ccc(OC(C)=O)c(OC)c3)[C@@H]2COC(C)=O)ccc1OC(C)=O
Activity [1]: inactive
Activity [2]: inactive

COc1cc(C[C@H]2COC(O)[C@@H]2Cc2ccc(O)c(OC)c2)ccc1O (some centres undefined)
Activity [3]: inactive
Activity [1]: inactive
Growth-inhibition halo [4]: inactive
Activity [2]: inactive

COc1cc(C[C@H]2CO[C@H](c3ccc(O)c(OC)c3)[C@H]2CO)ccc1O
Activity [3]: inactive
Activity [1]: inactive
Growth-inhibition halo [4]: inactive
Activity [2]: inactive

COc1cc(C[C@H](COC(C)=O)Oc2ccc(C[C@@H]3[C@@H](Cc4ccc(OC(C)=O)c(OC)c4)CO[C@H]3OC(C)=O)cc2OC)ccc1OC(C)=O
Activity [1]: inactive
Activity [2]: inactive

COc1cc(C[C@H](CO)Oc2ccc(C[C@H]3C(=O)OC[C@@H]3Cc3ccc(O)c(OC)c3)cc2OC)ccc1O
Activity [3]: inactive
Growth-inhibition halo [4]: inactive

COc1cc([C@H]2OC[C@H]([C@@H](OC(C)=O)c3ccc(OC(C)=O)c(OC)c3)[C@@H]2COC(C)=O)ccc1OC(C)=O
Activity [1]: inactive
Activity [2]: inactive

COc1cc(C[C@H]2COC(=O)[C@@H]2Cc2ccc(O)c(OC)c2)ccc1O
Activity [3]: inactive
Activity [1]: inactive
Growth-inhibition halo [4]: inactive
Activity [2]: inactive

COc1cc(C[C@H]2[C@H](OC(C)=O)O[C@H](c3ccc(OC(C)=O)c(OC)c3)[C@H]2COC(C)=O)ccc1OC(C)=O
Activity [1]: inactive
Activity [2]: inactive
